# Measured values reported in ChEMBL document CHEMBL1148764, “CYP2C9 structure-metabolism relationships: optimizing the metabolic stability of COX-2 inhibitors” (J Med Chem, 2007).
# Key:
# CYP2C9 = CYP2C9 (Homo sapiens, UniProt P11712); assay: Metabolic stability in presence of human recombinant CYP2C9 at 1 uM after 30 mins; format: ADME
# How it was run: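 Recombinant human CYP2C9 (Bactosomes), 5 pmol per reaction, in […] buffer pH 7.4 with 1 mM NADPH. Compound 1 µM, added in acetonitrile (2.5% final). 10 min preincubation at 37 °C, reaction started with NADPH, sampled at 0 and 30 min, stopped with ice-cold acetonitrile. Parent remaining quantified by LC/MS/MS as % metabolized. Run in duplicate.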
# [1] = target: Prostaglandin G/H synthase 1 (Homo sapiens) (UniProt P23219); conditions: at 100 µM;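 note: recombinant human COX-1 enzyme, activity read out as PGE2 production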
# [2] = target: T1, Prostaglandin G/H synthase 2 (Homo sapiens) (UniProt P35354); conditions: at 100 µM;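 note: recombinant enzyme assay, activity read out as PGE2 generation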
# T1 sequence (whole entry): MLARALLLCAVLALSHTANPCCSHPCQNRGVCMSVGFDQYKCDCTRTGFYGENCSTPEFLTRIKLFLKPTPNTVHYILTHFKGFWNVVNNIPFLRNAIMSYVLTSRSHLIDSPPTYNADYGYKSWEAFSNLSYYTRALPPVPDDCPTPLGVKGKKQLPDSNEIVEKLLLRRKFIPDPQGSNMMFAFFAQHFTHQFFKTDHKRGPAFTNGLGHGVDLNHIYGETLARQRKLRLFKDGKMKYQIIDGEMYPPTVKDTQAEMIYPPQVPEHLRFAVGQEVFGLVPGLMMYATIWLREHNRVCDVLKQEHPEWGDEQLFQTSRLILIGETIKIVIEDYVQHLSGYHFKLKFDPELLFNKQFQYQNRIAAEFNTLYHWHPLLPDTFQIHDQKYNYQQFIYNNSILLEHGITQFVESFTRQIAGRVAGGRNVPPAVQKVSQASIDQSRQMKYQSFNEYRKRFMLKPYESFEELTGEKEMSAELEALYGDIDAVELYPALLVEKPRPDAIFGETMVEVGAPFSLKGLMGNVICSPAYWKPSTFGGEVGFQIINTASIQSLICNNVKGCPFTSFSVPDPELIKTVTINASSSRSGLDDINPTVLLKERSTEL
# Sequence of Prostaglandin G/H synthase 1 (Homo sapiens) (P23219 whole entry): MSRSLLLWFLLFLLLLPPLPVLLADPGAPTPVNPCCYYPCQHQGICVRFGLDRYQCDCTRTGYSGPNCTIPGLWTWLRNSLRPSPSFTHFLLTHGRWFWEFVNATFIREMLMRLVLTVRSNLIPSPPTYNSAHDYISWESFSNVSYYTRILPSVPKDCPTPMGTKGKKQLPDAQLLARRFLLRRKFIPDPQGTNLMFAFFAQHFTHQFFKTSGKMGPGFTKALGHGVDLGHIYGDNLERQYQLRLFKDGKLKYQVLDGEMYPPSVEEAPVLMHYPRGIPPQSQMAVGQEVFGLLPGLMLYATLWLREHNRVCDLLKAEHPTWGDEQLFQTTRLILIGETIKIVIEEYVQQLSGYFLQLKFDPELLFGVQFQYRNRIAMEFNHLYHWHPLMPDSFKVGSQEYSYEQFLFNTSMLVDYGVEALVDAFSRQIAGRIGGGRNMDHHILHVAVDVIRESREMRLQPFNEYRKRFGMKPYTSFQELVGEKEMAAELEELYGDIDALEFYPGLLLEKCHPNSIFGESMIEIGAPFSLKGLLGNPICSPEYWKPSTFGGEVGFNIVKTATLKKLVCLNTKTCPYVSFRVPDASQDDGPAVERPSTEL
# Sequence of CYP2C9 (P11712 whole entry): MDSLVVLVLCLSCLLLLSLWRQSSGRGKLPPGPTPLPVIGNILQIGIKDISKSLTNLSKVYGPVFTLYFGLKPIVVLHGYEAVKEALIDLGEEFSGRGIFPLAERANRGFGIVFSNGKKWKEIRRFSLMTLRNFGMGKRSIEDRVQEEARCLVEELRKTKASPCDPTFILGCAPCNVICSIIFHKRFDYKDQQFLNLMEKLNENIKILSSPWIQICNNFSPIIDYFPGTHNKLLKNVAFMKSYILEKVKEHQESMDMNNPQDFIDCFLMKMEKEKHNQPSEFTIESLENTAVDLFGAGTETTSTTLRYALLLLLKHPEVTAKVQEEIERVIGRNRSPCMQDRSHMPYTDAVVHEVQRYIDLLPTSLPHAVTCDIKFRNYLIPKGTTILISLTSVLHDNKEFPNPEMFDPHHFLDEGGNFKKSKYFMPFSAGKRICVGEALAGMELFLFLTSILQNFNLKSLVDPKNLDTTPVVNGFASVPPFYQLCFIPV
"metabolized at 0.5 h, 1 µM (CYP2C9) [%]",inhibition [1] [%],inhibition [2] [%],Compound
48,82,99,Cc1ccc(-c2cc(C(F)(F)F)nn2-c2ccc([S+](C)[O-])cc2)cc1 (stereo unspecified)
2,55,96,CCOC(=O)c1ccc(-n2nc(C(F)(F)F)cc2-c2ccc(C(F)(F)F)cc2)cc1
81,99,92,Cc1ccc(-c2cc(C(F)(F)F)nn2-c2ccc(S(C)(=O)=O)cc2)cc1
88,55,87,CCOC(=O)c1ccc(-n2nc(C(F)(F)F)cc2-c2ccc(C)cc2)cc1
4,96,93,O=C(O)Cc1ccc(-n2nc(C(F)(F)F)cc2-c2ccc(C(F)(F)F)cc2)cc1
49,100,92,Cc1ccc(-c2cc(-c3ccccc3)nn2-c2ccc(S(N)(=O)=O)cc2)cc1
87,95,99,CSc1ccc(-n2nc(C(F)(F)F)cc2-c2ccc(C)cc2)cc1
10,88,95,Cc1ccc(-c2cc(C(F)(F)F)nn2-c2ccc(CC(=O)O)cc2)cc1
29,28,6,O=C(O)c1ccc(-n2nc(C(F)(F)F)cc2-c2ccc(C(F)(F)F)cc2)cc1
29,67,26,Cc1ccc(-c2cc(C(F)(F)F)nn2-c2ccc(C(=O)O)cc2)cc1
30,,,Cc1ccc(-c2cc(C(F)(F)F)nn2-c2ccc(C)cc2)cc1
94,,,Cc1ccc(-c2cc(C(F)(F)F)nn2-c2ccc(S(N)(=O)=O)cc2)cc1 [CELECOXIB]
0,,,NS(=O)(=O)c1ccc(-n2nc(C(F)(F)F)cc2-c2ccc(C(F)(F)F)cc2)cc1
61,66,43,Cc1ccc(-c2cc(C(=O)O)nn2-c2ccc(S(N)(=O)=O)cc2)cc1
